ChEMBL document CHEMBL1155161, “Effects of the translocation status of human immunodeficiency virus type 1 reverse transcriptase on the efficiency of excision of tenofovir” (Antimicrob Agents Chemother, 2007)

Experiments:
[1] = tested on: Human immunodeficiency virus type 1 reverse transcriptase (Human immunodeficiency virus 1), Q72547 [M41L,D67N,L210W,T215Y]; assay: Ratio of Kcat/Km for HIV1 reverse transcriptase M41L/D67N/L210W/T215Y mutant in presence of 0.5 uM dCTP to Kcat/Km for reverse transcriptase M41L/D67N/L210W/T215Y mutant in presence of 10 uM dCTP by nucleotide excision activity assay
Summary of the method: (§1)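 Purified heterodimeric p66/p51 HIV-1 RT (WT or M41L/D67N/L210W/T215Y). ATP plus a dNTP mix containing the next nucleotide dCTP (0.5 or 10 μM) is then added at 37°C. Excised/rescued product is followed over time on denaturing urea gels. ATP Km and Vmax give kcat/Km; means of ≥3 experiments. Ratios are 4Y/WT or 0.5/10 μM dCTP.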

[2] = tested on: Human immunodeficiency virus 1; assay: Ratio of Kcat/Km for HIV1 reverse transcriptase M41L/D67N/L210W/T215Y mutant to Kcat/Km for wild-type reverse transcriptase assessed as nucleotide excision activity in presence of 0.5 uM dCTP; summary of the method: as §1
[3] = tested on: Human immunodeficiency virus 1; assay: Ratio of Kcat/Km for HIV1 reverse transcriptase M41L/D67N/L210W/T215Y mutant to Kcat/Km for wild-type reverse transcriptase assessed as nucleotide excision activity in presence of 10 uM dCTP; summary of the method: as §1
[4] = tested on: Human immunodeficiency virus type 1 reverse transcriptase (Human immunodeficiency virus 1), Q72547 [M41L,D67N,L210W,T215Y]; assay: Ratio of Kcat to Km for HIV1 reverse transcriptase M41L/D67N/L210W/T215Y mutant assessed as nucleotide excision activity in presence of 10 uM dCTP; summary of the method: as §1
[5] = tested on: Human immunodeficiency virus type 1 reverse transcriptase (Human immunodeficiency virus 1), Q72547 [M41L,D67N,L210W,T215Y]; assay: Inhibition of HIV1 reverse transcriptase M41L/D67N/L210W/T215Y mutant assessed as dCTP level required to form 80% of binary enzyme complex formation with drug-terminated primer in posttranslocation state by site-specific foot printing assay
Summary of the method: (§2)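 Site-specific footprinting uses a radiolabelled template with WT or 4Y p66/p51 RT in pH 7 cacodylate buffer with 6 mM MgCl2. The primer is chain-terminated with 10 μM analogue (20 min, 37°C), then the next nucleotide dCTP is added at varying levels for 10 min at 37°C. Complexes are treated with KOONO and resolved on urea gels. The value is the dCTP level giving 50% or 80% posttranslocated complex; ≥3 experiments.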

[6] = biological target: Human immunodeficiency virus type 1 reverse transcriptase (Human immunodeficiency virus 1) (UniProt Q72547); assay: Inhibition of HIV1 reverse transcriptase assessed as dCTP level required to form 50% of binary enzyme complex formation with drug-terminated primer in posttranslocation state by site-specific foot printing assay; summary of the method: as §2
[7] = biological target: Human immunodeficiency virus type 1 reverse transcriptase (Human immunodeficiency virus 1) (UniProt Q72547); assay: Ratio of Kcat to Km for HIV1 reverse transcriptase assessed as nucleotide excision activity in presence of 0.5 uM dCTP; summary of the method: as §1
[8] = biological target: Human immunodeficiency virus type 1 reverse transcriptase (Human immunodeficiency virus 1) (UniProt Q72547); assay: Ratio of Kcat/Km for HIV1 reverse transcriptase in presence of 0.5 uM dCTP to Kcat/Km for reverse transcriptase in presence of 10 uM dCTP by nucleotide excision activity assay; summary of the method: as §1
[9] = tested on: Human immunodeficiency virus type 1 reverse transcriptase (Human immunodeficiency virus 1), Q72547 [M41L,D67N,L210W,T215Y]; assay: Inhibition of HIV1 reverse transcriptase M41L/D67N/L210W/T215Y mutant assessed as dCTP level required to form 50% of binary enzyme complex formation with drug-terminated primer in posttranslocation state by site-specific foot printing assay; summary of the method: as §2
[10] = biological target: Human immunodeficiency virus type 1 reverse transcriptase (Human immunodeficiency virus 1) (UniProt Q72547); assay: Inhibition of HIV1 reverse transcriptase assessed as dCTP level required to form 80% of binary enzyme complex formation with drug-terminated primer in posttranslocation state by site-specific foot printing assay; summary of the method: as §2
[11] = tested on: Human immunodeficiency virus type 1 reverse transcriptase (Human immunodeficiency virus 1), Q72547 [M41L,D67N,L210W,T215Y]; assay: Ratio of Kcat to Km for HIV1 reverse transcriptase M41L/D67N/L210W/T215Y mutant assessed as nucleotide excision activity in presence of 0.5 uM dCTP; summary of the method: as §1
[12] = biological target: Human immunodeficiency virus type 1 reverse transcriptase (Human immunodeficiency virus 1) (UniProt Q72547); assay: Ratio of Kcat to Km for HIV1 reverse transcriptase assessed as nucleotide excision activity in presence of 10 uM dCTP; summary of the method: as §1
[13] = tested on: [N-]=[N+]=N[C@H]1C[C@H](n2cnc3c(N)ncnc32)O[C@@H]1COP(=O)(O)O; assay: (§3) Activity of HIV1 reverse transcriptase M41L/D67N/L210W/T215Y mutant assessed as nucleotide excision activity in presence of 0.5 uM dCTP; conditions: Human immunodeficiency virus 1; summary of the method: as §1
[14] = tested on: Cc1cn([C@H]2C[C@H](N=[N+]=[N-])[C@@H](COP(=O)(O)O)O2)c(=O)[nH]c1=O; assay: as §3; conditions: Human immunodeficiency virus 1; summary of the method: as §1
[15] = tested on: C[C@H](Cn1cnc2c(N)ncnc21)OCP(=O)(O)O; assay: as §3; conditions: Human immunodeficiency virus 1; summary of the method: as §1
[16] = tested on: [N-]=[N+]=N[C@H]1C[C@H](n2cnc3c(N)ncnc32)O[C@@H]1COP(=O)(O)O; assay: (§4) Activity of HIV1 reverse transcriptase M41L/D67N/L210W/T215Y mutant assessed as nucleotide excision activity in presence of 10 uM dCTP; conditions: Human immunodeficiency virus 1; summary of the method: as §1
[17] = tested on: Cc1cn([C@H]2C[C@H](N=[N+]=[N-])[C@@H](COP(=O)(O)O)O2)c(=O)[nH]c1=O; assay: as §4; conditions: Human immunodeficiency virus 1; summary of the method: as §1
[18] = tested on: C[C@H](Cn1cnc2c(N)ncnc21)OCP(=O)(O)O; assay: as §4; conditions: Human immunodeficiency virus 1; summary of the method: as §1
[19] = biological target: Human immunodeficiency virus type 1 reverse transcriptase (Human immunodeficiency virus 1) (UniProt Q72547); assay: Ratio of Ki to Km for HIV1 reverse transcriptase by steady state nucleotide incorporation assay
Summary of the method: (§5)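 Steady-state kinetics for WT or 4Y p66/p51 RT on activated calf thymus DNA, with template in excess. Rates come from linear regression of [3H]dNTP incorporation over a time course, with increasing NRTI. Km and Ki are fitted with a competitive inhibition equation (Marquardt-Levenberg); two-tailed t-tests.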

[20] = biological target: Human immunodeficiency virus type 1 reverse transcriptase (Human immunodeficiency virus 1, UniProt Q72547, D67N/L210W/M41L/T215Y); assay: Inhibition of HIV1 reverse transcriptase M41L/D67N/L210W/T215Y mutant by steady state nucleotide incorporation assay; summary of the method: as §5
[21] = tested on: Human immunodeficiency virus 1; assay: Ratio of Ki for HIV1 reverse transcriptase M41L/D67N/L210W/T215Y mutant to Ki for wild-type reverse transcriptase; summary of the method: as §5
[22] = biological target: T1, Human immunodeficiency virus type 1 reverse transcriptase (Human immunodeficiency virus 1, UniProt Q72547); assay: Inhibition of HIV1 reverse transcriptase by steady state nucleotide incorporation assay
Summary of the method: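 Steady-state assay with activated calf thymus DNA as template in excess; rates from linear regression of [3H]dNTP incorporation over time; Km and Ki fitted to competitive inhibition equation (constant Vmax) over increasing NRTI concentrations; two-tailed t tests.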

[23] = tested on: Human immunodeficiency virus 1; assay: Ratio of Ki/Km for HIV1 reverse transcriptase M41L/D67N/L210W/T215Y mutant to Ki/Km for wild-type reverse transcriptase; summary of the method: as §5
[24] = tested on: Human immunodeficiency virus type 1 reverse transcriptase (Human immunodeficiency virus 1), Q72547 [M41L,D67N,L210W,T215Y]; assay: Ratio of Ki to Km for HIV1 reverse transcriptase M41L/D67N/L210W/T215Y mutant by steady state nucleotide incorporation assay; summary of the method: as §5
[25] = biological target: T1, Human immunodeficiency virus type 1 reverse transcriptase; assay: Binding affinity to ternary complex of HIV1 reverse transcriptase with primer/template in presence of dCTP substrate

Row | Compound | Ratio [1] | Ratio [2] | Ratio [3] | Ratio [4] | Activity [5] [µM] | Activity [6] [µM] | Ratio [7] | Ratio [8] | Activity [9] [µM] | Activity [10] [µM] | Ratio [11] | Ratio [12] | Ratio [19] | Ki [20] [nM] | Ratio Ki [21] | Ki [22] [nM] | Ratio [23] | Ratio [24] | Kd [25] [nM] | other results
1 | [N-]=[N+]=N[C@H]1C[C@H](n2cnc3c(N)ncnc32)O[C@@H]1COP(=O)(O)O | 1.3 | 3.3 | 3.2 | 1.2 | > 100 | 10 | 0.49 | 1.3 | 27 | 100 | 1.6 | 0.37 |  |  |  |  |  |  |  | 
2 | Human immunodeficiency virus type 1 reverse transcriptase (Human immunodeficiency virus 1) (from UniProt Q72547) M41L,D67N,L210W,T215Y |  |  |  |  |  |  |  |  |  |  |  |  |  |  |  |  |  |  |  | Km [13]: 2000 µM; kcat [13]: 3.2 ×10⁻³ /min; Km [14]: 1400 µM; kcat [14]: 1.8 ×10⁻³ /min; Km [15]: 590 µM; kcat [15]: 9.7 ×10⁻³ /min; Km [16]: 2000 µM; kcat [16]: 2.4 ×10⁻³ /min; Km [17]: 1200 µM; kcat [17]: 1.3 ×10⁻³ /min; Km [18]: 960 µM; kcat [18]: 2.8 ×10⁻³ /min
3 | C[C@H](Cn1cnc2c(N)ncnc21)OCP(=O)(O)OP(=O)(O)O |  |  |  |  |  |  |  |  |  |  |  |  | 0.47 | 110 | 0.5 | 210 | 0.4 | 0.19 |  | 
4 | Nc1ncnc2c1ncn2[C@H]1CC[C@@H](COP(=O)(O)OP(=O)(O)OP(=O)(O)O)O1 [DDA-TRIPHOSPHATE] |  |  |  |  |  |  |  |  |  |  |  |  | 0.2 | 50 | 0.6 | 90 | 0.5 | 0.09 |  | 
5 | [N-]=[N+]=N[C@H]1C[C@H](n2cnc3c(N)ncnc32)O[C@@H]1COP(=O)(O)OP(=O)(O)OP(=O)(O)OP(=O)(O)O |  |  |  |  |  |  |  |  |  |  |  |  | 0.51 | 150 | 0.65 | 230 | 0.5 | 0.26 |  | 
6 | Cc1cn([C@H]2C[C@H](N=[N+]=[N-])[C@@H](COP(=O)(O)OP(=O)(O)OP(=O)(O)O)O2)c(=O)[nH]c1=O |  |  |  |  |  |  |  |  |  |  |  |  | 0.09 |  | 1.2 |  | 1 | 0.09 |  | 
7 | C[C@H](Cn1cnc2c(N)ncnc21)OCP(=O)(O)O [TENOFOVIR ANHYDROUS] | 5.7 | 14.9 | 19.3 | 2.9 | 2 | 0.1 | 1.1 | 7.3 | 0.3 | 3 | 16.4 | 0.15 |  |  |  |  | 0.4 |  | 3200 | 
8 | Cc1cn([C@H]2C[C@H](N=[N+]=[N-])[C@@H](COP(=O)(O)O)O2)c(=O)[nH]c1=O [AZIDOTHYMIDINE MONOPHOSPHATE] | 1.2 | 6.8 | 6.8 | 1.08 | 50 | 8 | 0.19 | 1.2 | 8 | 31 | 1.3 | 0.16 |  |  |  |  |  |  | 24900 | 
9 | Nc1ncnc2c1ncn2[C@H]1CC[C@@H](COP(=O)(O)O)O1 |  |  |  |  | 0.3 |  |  |  |  | 0.2 |  |  |  |  |  |  |  |  | 100 | 
10 | Cc1cn([C@H]2C[C@H](N=[N+]=[N-])[C@@H](CO[P@](=O)(O)O[P@](=O)(O)OP(=O)(O)O)O2)c(=O)[nH]c1=O [ZIDOVUDINE TRIPHOSPHATE] |  |  |  |  |  |  |  |  |  |  |  |  |  | 47 |  | 41 |  |  |  | 
